Laboratory results published in ChEMBL document CHEMBL2010769, “Synthesis and antiviral activity of 6-deoxycyclopropavir, a new prodrug of cyclopropavir” (Bioorg Med Chem, 2012).
pEC50: −log10 of the molar value.

Experiments:
Human betaherpesvirus 5 [1] = test: Antiviral activity against HCMV Toledo infected in human thymus/liver tissue xenografted in SCID mouse assessed as decrease in viral infection at 6.25 mg/kg, po qd for 28 days measured on day 35 by RT-PCR analysis (reference value: 67%); format: functional, strain Toledo; set-up: scale not given: the % may be the effect or the level left
Human betaherpesvirus 5 [2] = test: Antiviral activity against HCMV Toledo infected in human thymus/liver tissue xenografted in SCID mouse assessed as mean log10 genome equivalents/animal at 12.5 mg/kg, po qd for 28 days measured on day 35 by RT-PCR analysis (reference value: 3.28 +/- 1.422); format: functional, strain Toledo
Murid betaherpesvirus 1 [3] = test: Antiviral activity against MCMV infected in BALB/c mouse assessed as decrease in virus-induced mortality at 16.7 mg/kg, po qd for 5 days administered 48 hrs after viral infection (reference value: 100%); format: functional; set-up: scale not given: the % may be the effect or the level left
Summary of the method: (§1)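 Female BALB/c mice (3 weeks, 15/group) were inoculated ip with MCMV Smith at about LD90. Oral dosing of 0.2 mL in 0.4% CMC ran once daily for 5 days, starting 24 or 48 h post-inoculation. Mice were observed daily for 21 days. Mortality was compared with CMC placebo by Fisher's exact test.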

Human gammaherpesvirus 4 = test: Antiviral activity against Epstein-Barr virus infected in Akata cells by DNA hybridization assay; format: functional, organism-based; conditions: human gammaherpesvirus 4, Akata
Murid betaherpesvirus 1 [4] = test: Antiviral activity against MCMV infected in BALB/c mouse assessed as decrease in virus-induced mortality at 50 mg/kg, po qd for 5 days administered 48 hrs after viral infection (reference value: 100%); format: functional; set-up: scale not given: the % may be the effect or the level left; summary of the method: as §1
Mus musculus [5] = test: Toxicity in BALB/c mouse assessed as ruffled coat appearance at 16.7 mg/kg, po qd for 5 days relative to control; format: organism-based; set-up: dose 16.7 mg/kg, route oral; conditions: in vivo, 120 h
Summary of the method: (§2)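 Uninfected female BALB/c mice, 3 weeks old, in groups of 5. Compound suspended in 0.4% carboxymethylcellulose and given orally in 0.2 mL once daily for 5 days at 50, 16.7 or 5.6 mg/kg. Mean group body weight tracked over days 1–5 plus day 6 recovery. Clinical signs (ruffled coat, behaviour) were observed. Comparison was with vehicle-treated or untreated mice.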

Mus musculus [6] = test: Toxicity in BALB/c mouse assessed as changes in behavior at 16.7 mg/kg, po qd for 5 days relative to control; format: organism-based; set-up: dose 16.7 mg/kg, route oral; conditions: in vivo, 120 h; summary of the method: as §2
Mus musculus [7] = test: Toxicity in BALB/c mouse assessed as body weight loss at 5.6 mg/kg, po qd for 5 days relative to control; format: organism-based; set-up: dose 5.6 mg/kg, route oral; conditions: in vivo, 120 h; summary of the method: as §2
Human betaherpesvirus 5 [8] = test: Antiviral activity against HCMV Toledo infected in human thymus/liver tissue xenografted in SCID mouse assessed as mean log10 genome equivalents/animal at 6.25 mg/kg, po qd for 21 days by RT-PCR analysis (reference value: 3.82 +/- 1.24); format: functional, strain Toledo
Human betaherpesvirus 5 [9] = test: Antiviral activity against HCMV Toledo infected in human thymus/liver tissue xenografted in SCID mouse assessed as decrease in viral infection at 12.5 mg/kg, po qd for 21 days by RT-PCR analysis (reference value: 92%); format: functional, strain Toledo; set-up: scale not given: the % may be the effect or the level left
Human betaherpesvirus 5 [10] = test: Antiviral activity against HCMV Toledo infected in human thymus/liver tissue xenografted in SCID mouse assessed as mean log10 genome equivalents/animal at 12.5 mg/kg, po qd for 14 days by RT-PCR analysis (reference value: 3.50 +/- 0.878); format: functional, strain Toledo
Murid betaherpesvirus 1 [11] = test: Antiviral activity against MCMV infected in BALB/c mouse assessed as decrease in virus-induced mean day of death at 5.6 mg/kg, po qd for 5 days administered 24 hrs after viral infection (reference value: 4.9 +/- 0.7 days); format: functional
Human betaherpesvirus 5 [12] = test: Antiviral activity against HCMV Towne infected in HFF by plaque reduction assay; format: functional, organism-based; conditions: Human betaherpesvirus 5, Towne
Summary of the method: (§3)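 HCMV work used human foreskin fibroblasts as primary cultures, propagated in MEM with 10% FBS and L-glutamine, with or without antibiotics.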

Murid betaherpesvirus 1 [13] = test: Antiviral activity against MCMV infected in BALB/c mouse assessed as decrease in virus-induced mortality at 5.6 mg/kg, po qd for 5 days administered 24 hrs after viral infection (reference value: 67%); format: functional; set-up: scale not given: the % may be the effect or the level left; summary of the method: as §1
Human alphaherpesvirus 2 = test: Antiviral activity against HSV2 infected in HFF assessed as reduction in virus induced cytopathic effect; format: functional, organism-based
Human betaherpesvirus 5 [14] = test: Antiviral activity against HCMV Toledo infected in human thymus/liver tissue xenografted in SCID mouse assessed as decrease in viral infection at 6.25 mg/kg, po qd for 14 days by RT-PCR analysis (reference value: 92%); format: functional, strain Toledo; set-up: scale not given: the % may be the effect or the level left
[15] = Cytotoxicity against HFF; format: cell-based; conditions: human, HFF cells
Human betaherpesvirus 5 [16] = test: Antiviral activity against HCMV Toledo infected in human thymus/liver tissue xenografted in SCID mouse assessed as mean log10 genome equivalents/animal at 12.5 mg/kg, po qd for 28 days by RT-PCR analysis (reference value: 3.73 +/- 0.784); format: functional, strain Toledo
Mus musculus [17] = test: Toxicity in BALB/c mouse assessed as ruffled coat appearance at 5.6 mg/kg, po qd for 5 days relative to control; format: organism-based; set-up: dose 5.6 mg/kg, route oral; conditions: in vivo, 120 h; summary of the method: as §2
Mus musculus [18] = test: Toxicity in BALB/c mouse assessed as changes in behavior at 50 mg/kg, po qd for 5 days relative to control; format: organism-based; set-up: dose 50 mg/kg, route oral; conditions: in vivo, 120 h; summary of the method: as §2
[19] = Cytotoxicity against human Akata cells; format: cell-based
Murid betaherpesvirus 1 [20] = test: Antiviral activity against MCMV infected in BALB/c mouse assessed as decrease in virus-induced mortality at 16.7 mg/kg, po qd for 5 days administered 24 hrs after viral infection (reference value: 67%); format: functional; set-up: scale not given: the % may be the effect or the level left; summary of the method: as §1
Human betaherpesvirus 5 [21] = test: Antiviral activity against HCMV Toledo infected in human thymus/liver tissue xenografted in SCID mouse assessed as mean log10 genome equivalents/animal at 6.25 mg/kg, po qd for 28 days by RT-PCR analysis (reference value: 3.73 +/- 0.784); format: functional, strain Toledo
Human betaherpesvirus 5 [22] = test: Antiviral activity against HCMV Toledo infected in human thymus/liver tissue xenografted in SCID mouse assessed as decrease in viral infection at 12.5 mg/kg, po qd for 14 days by RT-PCR analysis (reference value: 92%); format: functional, strain Toledo; set-up: scale not given: the % may be the effect or the level left
Human betaherpesvirus 5 [23] = test: Antiviral activity against HCMV Toledo infected in human thymus/liver tissue xenografted in SCID mouse assessed as mean log10 genome equivalents/animal at 6.25 mg/kg, po qd for 14 days by RT-PCR analysis (reference value: 3.50 +/- 0.878); format: functional, strain Toledo
[24] = Prodrug activation assessed as cyclopropavir formation in presence of cow milk xanthine oxidase; conditions: cattle
Summary of the method: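 Cow-milk xanthine oxidase, 0.4 units, acting on 0.07 mM substrate in 0.05 M Na2HPO4, pH 7.5, at room temperature. Conversion followed continuously at 304 nm. UV spectra were taken before enzyme addition (T = 0) and at 720 min and matched against authentic parent and product.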

Human betaherpesvirus 5 [25] = test: Antiviral activity against HCMV Toledo infected in human thymus/liver tissue xenografted in SCID mouse assessed as decrease in viral infection at 6.25 mg/kg, po qd for 28 days by RT-PCR analysis (reference value: 92%); format: functional, strain Toledo; set-up: scale not given: the % may be the effect or the level left
Mus musculus [26] = test: Toxicity in BALB/c mouse assessed as body weight loss at 16.7 mg/kg, po qd for 5 days relative to control; format: organism-based; set-up: dose 16.7 mg/kg, route oral; conditions: in vivo, 120 h; summary of the method: as §2
Human betaherpesvirus 5 [27] = test: Antiviral activity against HCMV AD169 infected in HFF assessed as reduction in virus induced cytopathic effect; format: functional, organism-based; conditions: Human betaherpesvirus 5, AD169; summary of the method: as §3

Nc1ncc2ncn(/C=C3/CC3(CO)CO)c2n1
Activity (Human betaherpesvirus 5 [1]): 100%
Activity (Human betaherpesvirus 5 [2]): 2.69
Activity (Murid betaherpesvirus 1 [3]): 7%
pEC50 (Human gammaherpesvirus 4): 4.57
Activity (Murid betaherpesvirus 1 [4]): 67%
Activity (Mus musculus [5]): Non-toxic
Activity (Mus musculus [6]): Non-toxic
Activity (Mus musculus [7]): Non-toxic
Activity (Human betaherpesvirus 5 [8]): 3.14
Activity (Human betaherpesvirus 5 [9]): 82%
Activity (Human betaherpesvirus 5 [10]): 3.03
Activity (Murid betaherpesvirus 1 [11]): 6 days
pEC50 (Human betaherpesvirus 5 [12]): < 4.00
Activity (Murid betaherpesvirus 1 [13]): 7%
pEC50 (Human alphaherpesvirus 2): < 3.52
Activity (Human betaherpesvirus 5 [14]): 92%
CC50 [15]: > 100 µM
Activity (Human betaherpesvirus 5 [16]): 2.76
Activity (Mus musculus [17]): Non-toxic
Activity (Mus musculus [18]): Non-toxic
CC50 [19]: 71 µM
Activity (Murid betaherpesvirus 1 [20]): 0%
Activity (Human betaherpesvirus 5 [21]): 2.81
Activity (Human betaherpesvirus 5 [22]): 100%
Activity (Human betaherpesvirus 5 [23]): 3.9
Drug metabolism [24]: Active
Activity (Human betaherpesvirus 5 [25]): 58%
Activity (Mus musculus [26]): Non-toxic
pEC50 (Human betaherpesvirus 5 [27]): < 3.52
